High-throughput results (PubChem)
A selection: hits, their analogues and other compounds. The true share with any hit is near 0.85%.
OXTR ag = human OXTR agonists, primary screen, fluorescence, CHO-OTR cells, Fluo-8 calcium | Oxytocin receptor (Homo sapiens), P30559 | AID 2435, 2010 | activation, % at 3 µM | 320,000 tested, 0.32% active | Fluo-8 calcium fluorescence; normalized: DMSO 0%, oxytocin 100%;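 active means activation above the mean of all tested compounds plus 3 SD, cutoff set per screening run, cut at about 20% in these data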;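 further: peak over basal fluorescence ratio from a 100 s FLIPR kinetic read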
Target sequence (P30559 whole entry, looked up): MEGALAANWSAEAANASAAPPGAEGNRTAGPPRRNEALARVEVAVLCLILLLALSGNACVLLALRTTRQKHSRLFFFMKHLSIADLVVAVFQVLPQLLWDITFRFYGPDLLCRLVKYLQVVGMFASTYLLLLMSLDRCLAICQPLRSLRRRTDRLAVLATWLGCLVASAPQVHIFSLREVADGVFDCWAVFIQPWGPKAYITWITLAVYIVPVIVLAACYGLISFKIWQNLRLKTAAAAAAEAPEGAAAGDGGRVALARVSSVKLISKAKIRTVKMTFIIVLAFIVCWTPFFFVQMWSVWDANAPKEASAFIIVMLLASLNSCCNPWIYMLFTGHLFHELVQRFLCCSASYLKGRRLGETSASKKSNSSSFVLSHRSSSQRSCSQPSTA
TRPN1 ag = zebrafish TRPN1 channel agonists, primary screen, cell-based, HEK293, calcium fluorescence; transient receptor potential cation channel N1 (TRPN1/NompC), Danio rerio; HEK293 zebrafish TRPN1-YFP, Fluo-8 calcium fluorescence; 100% = response to 87 µM carbachol; activation, % at 3 µM; 220,000 tested, 0.18% active;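 active means activation above its plate's cutoff, the mean activation of test wells on that plate plus 3 SD, cut at about 19% in these data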;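 further: 0% = DMSO alone and 100% = 87 µM carbachol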
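Material: zebrafish TRPN1-YFP in HEK293 cells; Doses: single test compound dose, 3 µM nominal, 0.3% DMSO; Timing: dye loading 1 h at 37 °C, then 30 min room temperature; Technique: intracellular calcium fluorescence with Fluo-8; Benchmarks: high carbachol 87 µM, low DMSO alone.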
OXTR potentiator = human OXTR potentiators, primary screen, fluorescence, CHO-OTR cells, Fluo-8 calcium; Oxytocin receptor (Homo sapiens), P30559; Fluo-8 calcium fluorescence, potentiator mode; 0% = oxytocin EC15, 100% = EC100; activation, % at 3 µM; 320,000 tested, 0.061% active;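 active means activation above that plate's cutoff, the mean activation of tested compounds plus 3 SD, cut at about 6.6% in these data, passing the limit was not always enough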;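 further: 100% uses oxytocin at 75 nM as the full agonist control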
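Assay system: CHO-OTR cells, human receptor / Also added: oxytocin at about EC15, sub-maximal agonist stimulus / Dosing: single dose, 3.0 µM nominal final compound concentration / Incubation: 6 min pre-incubation, 100 s read / Technique: Fluo-8 calcium dye fluorescence / Read-out: % activation vs EC15 and EC100 oxytocin / Benchmarks: EC15 oxytocin low, 75 nM oxytocin high / Replicates: singlicate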
V1R ag counter = agonists of human V1a receptor, primary screen, counter-screen for OXTR agonist project, fluorescence, CHO-V1R cells; activation, % at 3 µM; 320,000 tested, 0.25% active; Vasopressin V1a receptor (Homo sapiens), P37288; Fluo-8 calcium fluorescence, agonist mode; 0% DMSO, 100% 3 nM vasopressin; AID 2797, 2010;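 active means activation above the mean activation of all tested compounds plus 3 SD, per screening run, cut at about 20% in these data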;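 further: signal is peak over basal fluorescence ratio across a 100 second FLIPR read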
CRFR2-BP ag = agonists of CRF-BP/CRF-R2 complex, primary screen, cell-based, HEK293, calcium dye fluorescence, uHTS; 350,000 tested, 0.46% active; calcium dye fluorescence (FLIPR); percent of saturating CRF peptide response; activation, % at 13.2 µM; CRF-binding protein / CRF receptor 2 complex (human);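 active means activation of at least 50%, plus an integration ratio under a set limit after plate pattern correction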;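 further: plate controls were neutral control wells without compound for no effect and CRF at EC100 for full effect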
TRPML3 ag = human TRPML3 channel agonists, primary screen, cell-based, HEK293 TRPML3-YFP, Fluo-8 calcium fluorescence, 3 µM | 220,000 tested, 0.29% active | activation, % at 3 µM | 100% = the carbachol control signal | Mucolipin-3 (Homo sapiens), Q8TDD5;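 active means activation above its plate's cutoff, the mean activation of the plate's test wells plus 3 SD, cut at about 12% in these data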;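 further: 0% = DMSO only wells and 100% = carbachol wells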
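Test system: TRPML3-YFP stable HEK293 cells. Doses: single point at 3 µM. Incubation: dye loading 1 h 37 °C then 30 min ambient, 125 s read. Signal: Fluo-8 calcium dye fluorescence, ex 470-495, em 515-575 nm. Measure: percent activation from peak-to-basal fluorescence ratio, scaled between DMSO and carbachol.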
OXTR pot confirm = human OXTR potentiators, confirmation, fluorescence, CHO-OTR cells, triplicate; shares compounds with OXTR potentiator; Fluo-8 calcium fluorescence, potentiation; scaled from low-dose to maximal oxytocin; AID 434985, 2010; 180 tested, under 10 active; activation, % at 3 µM;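 active means mean percent activation over triplicates above a cutoff set from solvent-only control plates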;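 further: compounds tested in the presence of an EC15 dose of oxytocin; 0% = EC15 oxytocin with DMSO and 100% = EC100 oxytocin with DMSO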
The depositor's hits bear a star.

For Cc1oc(-c2ccc(Cl)cc2)nc1CS(=O)CC(=O)NCc1ccco1 (configuration not stated) the results were OXTR ag -1, OXTR potentiator 7.9*, V1R ag counter 1, CRFR2-BP ag -1 and OXTR pot confirm -8.
Screening COc1cc(Nc2cc(C)nc3ncnn23)cc(OC)c1 returned OXTR ag -2, TRPN1 ag 1, OXTR potentiator 6.4*, V1R ag counter -1, CRFR2-BP ag 1, TRPML3 ag 0 and OXTR pot confirm -3.
Screening CC(C)C[C@@H](CSc1ccccc1)N1CCN(CC(C)C)CCC1=O returned OXTR ag -2, OXTR potentiator 6, V1R ag counter -1 and CRFR2-BP ag -2.
`Cc1cc(C)n(C(C)Sc2ccccc2)n1` (configuration not stated) gave OXTR ag 1, OXTR potentiator 14*, V1R ag counter 0, CRFR2-BP ag -2 and OXTR pot confirm -5.
For CCOc1ccccc1Nc1nc(N)nc(CSc2nncn2C)n1 the results were OXTR ag 0, TRPN1 ag 0, OXTR potentiator 11*, V1R ag counter 1, CRFR2-BP ag -3, TRPML3 ag 0 and OXTR pot confirm -6.
O=C(COC(=O)CCc1c[nH]c2ccccc12)Nc1ccccc1C(F)(F)F was read as OXTR ag 6, OXTR potentiator -9, V1R ag counter 4 and CRFR2-BP ag 0.
CC(C)(C)NC(=O)c1nn(Cc2ccccc2)c(=O)c2ccccc12 was read as OXTR ag -1, TRPN1 ag -2, OXTR potentiator 15*, V1R ag counter -1, CRFR2-BP ag 0, TRPML3 ag 0 and OXTR pot confirm -7.
`COc1cccc(S(=O)(=O)Nc2ccc3c(c2)[C@H]2C[C@H](CC(=O)N[C@@H](C)c4ccccc4)O[C@H](CO)[C@H]2O3)c1` gave CRFR2-BP ag 4.
C/C=C(\C)C(=O)N1CCC(C(=O)c2ccccc2)CC1 was read as OXTR ag 0, OXTR potentiator -9, V1R ag counter 0 and CRFR2-BP ag 1.
`CCn1cc(C(=O)NCC(OC)OC)c(=O)c2cc(S(=O)(=O)N3CCOCC3)ccc21` gave OXTR ag 1, OXTR potentiator 13*, V1R ag counter 1, CRFR2-BP ag -1 and OXTR pot confirm -6.
Screening CC(C)C1Cc2c(sc(NC(=S)NC(=O)c3ccccc3)c2C#N)CO1 (configuration not stated) returned OXTR ag 0, TRPN1 ag -1, OXTR potentiator -10, V1R ag counter 1, CRFR2-BP ag 1 and TRPML3 ag 1.
For CCOC(=O)N1CCN(C(=O)COC(=O)CN(C)S(=O)(=O)c2ccc(NC(C)=O)cc2)CC1 the results were OXTR ag 16, OXTR potentiator -13, V1R ag counter 0 and CRFR2-BP ag -1.
Screening O=S(=O)(c1ccc(S(=O)(=O)N2CCOCC2)cc1)N1CCCC1 returned OXTR ag 2, TRPN1 ag 0, OXTR potentiator 12*, V1R ag counter 2, CRFR2-BP ag -1, TRPML3 ag -1 and OXTR pot confirm -4.
`C=CCn1c(=S)[nH]c2cc(C(=O)Nc3ccc(F)cc3)ccc2c1=O` gave OXTR ag 16, OXTR potentiator -15, V1R ag counter 13 and CRFR2-BP ag 1.
For Cc1[nH]c(=O)[nH]c(=O)c1S(=O)(=O)NCC12CC3CC(CC(C3)C1)C2 the results were OXTR ag 2, TRPN1 ag -1, OXTR potentiator 11*, V1R ag counter 1, CRFR2-BP ag 1, TRPML3 ag 1 and OXTR pot confirm -5.
For CN(C(=O)c1ccc(NC(=O)Cc2cccc([N+](=O)[O-])c2)cc1)C1CC1 the results were OXTR ag 1, OXTR potentiator -7, V1R ag counter 1 and CRFR2-BP ag -2.
For O=C(N/N=C/c1ccco1)c1cc([N+](=O)[O-])cc([N+](=O)[O-])c1 the results were OXTR ag 0, TRPN1 ag -1, OXTR potentiator -4, V1R ag counter 0, CRFR2-BP ag -2 and TRPML3 ag 1.
CC(=O)Nc1cccc2c1C(=O)N(c1ccccc1C)C2=O was read as OXTR ag -1, TRPN1 ag -1, OXTR potentiator -5, V1R ag counter 0, CRFR2-BP ag 0 and TRPML3 ag -1.
For Cc1ccc(N2CCN(S(=O)(=O)c3c(C)noc3C)CC2C)cc1 (configuration not stated) the results were OXTR ag -3, OXTR potentiator -10, V1R ag counter -1 and CRFR2-BP ag -1.
COc1ccc(C)cc1S(=O)(=O)N1c2ccc(C)cc2C2CN(C)CCC21 (configuration not stated) was read as CRFR2-BP ag 0.
`CN1CCN(C2Cc3ccccc3Sc3ccc(Cl)cc32)CC1` (configuration not stated) gave OXTR ag 9, OXTR potentiator -4, V1R ag counter 4 and CRFR2-BP ag -2.
Screening CNC(=O)COc1coc(CN2CCN(c3ccccc3OC)CC2)cc1=O returned OXTR ag 0, OXTR potentiator -3, V1R ag counter 0 and CRFR2-BP ag 0.
For Cc1cc(=O)oc2c3c(cc(OCC(=O)NCC(=O)N[C@H](C(=O)O)C(C)C)c12)OC(C)(C)CC3 the results were OXTR ag 0, OXTR potentiator 12*, V1R ag counter -1, CRFR2-BP ag -1 and OXTR pot confirm -5.
For CC(=O)c1sc(NC(=O)C=C(C)C)nc1C the results were OXTR ag 0, TRPN1 ag 1, OXTR potentiator 9.1*, V1R ag counter 0, CRFR2-BP ag -3, TRPML3 ag 0 and OXTR pot confirm -9.
`COc1cc(SC)ccc1C(=O)NCCCOC(C)C` gave OXTR ag 0, TRPN1 ag -1, OXTR potentiator 11*, V1R ag counter 0, CRFR2-BP ag 0, TRPML3 ag 0 and OXTR pot confirm -7.
Oc1c(C=C2N=c3ccccc3=N2)sc(=S)n1-c1ccccc1 was read as OXTR ag 3, TRPN1 ag 1, OXTR potentiator 0, V1R ag counter 1, CRFR2-BP ag 0 and TRPML3 ag 0.
